An excerpt weighted towards active compounds, which were near 1.8% of everything screened.
TLR9-MyD88 inh: inhibitors of TLR9-MyD88 association in cells, primary screen, cell-based, CHO, BLA complementation, fluorescence; Toll-like receptor 9 (Homo sapiens) + Myeloid differentiation primary response protein …; CCF4 FRET ratio; inhibition, % at 4.98 µM; actives 0.21% (n = 340,000);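 active = inhibition above the mean over all tested compounds plus 3 SD, cut at about 21% in these data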
MC4R ag barr: MC4R agonists recruiting beta-arrestin, primary screen, cell-based, luminescence, agonist arm of biased-ligand search. actives 0.98% (n = 360,000). U2OS MC4R beta-arrestin complementation; percent of melanotan II response, DMSO zero. activation, % at 8.9 µM. AID 540308, 2011. Melanocortin receptor 4 (Homo sapiens), P32245;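 active = activation above a per-plate cutoff, the mean activation of sample wells on that plate plus 3 SD, cut at about 8% in these data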
MC4R antag cAMP: MC4R antagonists of cAMP signaling, primary screen, cell-based, TR-FRET, antagonist arm of biased-ligand search | Melanocortin receptor 4 (Homo sapiens), P32245 | MC4R-expressing cells, MTII-stimulated cAMP, LANCE TR-FRET | inhibition, % at 6.5 µM | actives 0.48% (n = 360,000) | AID 540295, 2011;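 active = inhibition above its plate's cutoff, the mean of tested wells on that plate plus 3 SD, cut at about 29% in these data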
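Material: human MC4R-expressing U2OS cells. Probe or stimulus: Melanotan II challenge. Dosing: 6.5 µM single dose. Times: 30-min compound, 1-h challenge, 1-h detection, room temperature. Technique: TR-FRET with Eu-cAMP and labeled anti-cAMP, 671 nm. Replication: singlicate.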
NOD2-RIPK2 inh: NOD2-RIPK2 binding disruptors in cells, primary screen, fluorescence, CHO cells, BLA complementation; AID 624267, 2012; actives 0.38% (n = 360,000); inhibition, % at 4.98 µM; Receptor-interacting serine/threonine-protein kinase 2 (Homo sapiens), O43353; CCF4 ratio; in the data active = inhibition above about 21%
Target sequence (O43353 whole entry, looked up): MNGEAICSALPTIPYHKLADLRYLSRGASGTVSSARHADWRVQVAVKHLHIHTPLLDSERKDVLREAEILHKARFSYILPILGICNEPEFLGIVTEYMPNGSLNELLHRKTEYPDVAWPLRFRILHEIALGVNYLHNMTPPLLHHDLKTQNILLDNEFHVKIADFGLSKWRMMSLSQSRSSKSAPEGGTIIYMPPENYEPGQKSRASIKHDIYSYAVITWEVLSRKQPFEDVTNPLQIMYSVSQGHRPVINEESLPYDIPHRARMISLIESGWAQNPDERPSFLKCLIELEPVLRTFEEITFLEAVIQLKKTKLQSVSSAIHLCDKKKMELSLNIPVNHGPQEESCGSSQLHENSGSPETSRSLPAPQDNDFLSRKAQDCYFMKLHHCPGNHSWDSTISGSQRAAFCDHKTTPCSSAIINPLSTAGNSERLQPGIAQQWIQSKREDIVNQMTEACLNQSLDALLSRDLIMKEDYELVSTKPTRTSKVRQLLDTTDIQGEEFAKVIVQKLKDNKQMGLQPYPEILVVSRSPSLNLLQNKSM
TLR4-MyD88 BLA: inhibitors of TLR4-MyD88 association in cells, primary screen, cell-based, HeLa CL3-4, BLA complementation, FRET ratio; Toll-like receptor 4 (Homo sapiens) + Myeloid differentiation primary response protein …; HeLa CL3-4 TLR4/MyD88 BLA complementation; inhibition, % at 8.4 µM; actives 0.18% (n = 200,000); AID 861, 2007; in the data active = inhibition above about 25%
MC4R barr conf: MC4R beta-arrestin agonists, retest, confirmation, cell-based, luminescence, U2OS; shares compounds with MC4R ag barr; U2OS MC4R beta-arrestin recruitment; scaled DMSO 0%, Melanotan II 100%; activation, % at 8.9 µM; actives 31% (n = 2,400); AID 602192, 2012;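 active = mean activation across replicates above the hit cutoff set in the earlier primary screen, cut at about 8% in these data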
MOR DOR agonist: agonists of MOR-DOR heterodimerization, counter-screen for MC4R biased agonist project, cell-based, luminescence; U2OS PathHunter beta-arrestin, beta-gal luminescence; percent of deltorphin B response, DMSO zero; shares compounds with MC4R ag barr; AID 602194, 2012; activation, % at 9.2 µM; actives 5.8% (n = 2,400);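 active = mean activation across replicates exceeds the hit threshold derived in the earlier primary screen, cut at about 18% in these data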
Numbers stand for hits; ! = not active in a repeat.

Screening O=C(CSc1nccc(=O)[nH]1)Nc1cc(C(F)(F)F)ccc1N1CCOCC1 returned TLR9-MyD88 inh inactive, MC4R ag barr inactive, MC4R antag cAMP inactive and NOD2-RIPK2 inh inactive.
`CC(=O)c1cc2c(cc1NC(=O)CN1CCN(c3cccc(C(F)(F)F)c3)CC1)OCO2` gave TLR9-MyD88 inh inactive, MC4R ag barr 16, MC4R antag cAMP inactive, NOD2-RIPK2 inh inactive, TLR4-MyD88 BLA inactive, MC4R barr conf inactive and MOR DOR agonist inactive.
For COc1cc(-c2cc(NC(C)=O)c3ncc(-c4cc(OC)c(OC)c(OC)c4)n3c2)cc(OC)c1OC the results were MC4R ag barr 9.6, MC4R antag cAMP inactive, NOD2-RIPK2 inh inactive, MC4R barr conf 9.3 and MOR DOR agonist inactive.
For CC1CCN(S(=O)(=O)c2ccc(Cl)cc2Br)CC1 the results were TLR9-MyD88 inh inactive, MC4R ag barr inactive, MC4R antag cAMP inactive, NOD2-RIPK2 inh inactive and TLR4-MyD88 BLA inactive.
O=C(CCCCCn1c(=S)[nH]c2ccc(N3CCOCC3)cc2c1=O)NCc1ccccc1 was read as TLR9-MyD88 inh inactive, MC4R ag barr 12, MC4R antag cAMP inactive, NOD2-RIPK2 inh inactive, TLR4-MyD88 BLA inactive, MC4R barr conf inactive and MOR DOR agonist inactive.
Screening CCOC(=O)Cc1csc(NC(=O)CSc2nc(-c3ccccc3)c(C#N)c(=O)[nH]2)n1 returned TLR9-MyD88 inh inactive, MC4R ag barr inactive, MC4R antag cAMP inactive, NOD2-RIPK2 inh inactive and TLR4-MyD88 BLA inactive.
Screening Cc1ccc(NC(=O)C2CCCN(C(=O)c3ccc(Cl)cc3)C2)cc1S(=O)(=O)N1CCOCC1 (centres undefined) returned TLR9-MyD88 inh inactive, MC4R ag barr inactive, MC4R antag cAMP inactive, NOD2-RIPK2 inh inactive and TLR4-MyD88 BLA inactive.
Screening CCOC(=O)/C(=N\Nc1ccc(C(C)=O)cc1)c1csc(Nc2ccccc2)n1 returned TLR9-MyD88 inh inactive, MC4R ag barr 21, MC4R antag cAMP inactive, NOD2-RIPK2 inh inactive, TLR4-MyD88 BLA inactive, MC4R barr conf 13 and MOR DOR agonist inactive.
For CCOc1ccc(NC(=NCc2ccc3c(c2)OCO3)SC2CC(=O)N(c3ccccc3)C2=O)cc1 (centres undefined) the results were TLR9-MyD88 inh inactive, MC4R ag barr 18, MC4R antag cAMP inactive, NOD2-RIPK2 inh inactive, TLR4-MyD88 BLA inactive, MC4R barr conf inactive and MOR DOR agonist inactive.
CCC(C(=O)Nc1nnc(-c2ccco2)s1)c1ccccc1 (centres undefined) was read as TLR9-MyD88 inh inactive, MC4R ag barr 10.5, MC4R antag cAMP inactive, NOD2-RIPK2 inh inactive, TLR4-MyD88 BLA inactive, MC4R barr conf inactive and MOR DOR agonist inactive.
Screening Cc1ccc([N+](=O)[O-])cc1NC(=S)NC(=O)c1c(Cl)cnn1C returned TLR9-MyD88 inh inactive, MC4R ag barr 18.3, MC4R antag cAMP inactive, NOD2-RIPK2 inh inactive, MC4R barr conf inactive and MOR DOR agonist inactive.
`O=C(CCc1nnc(CCc2ccccc2)o1)N1CCCC1c1nccs1` (centres undefined) gave TLR9-MyD88 inh inactive, MC4R ag barr inactive, MC4R antag cAMP inactive, NOD2-RIPK2 inh inactive and TLR4-MyD88 BLA inactive.
Screening N#Cc1c(C(F)(F)F)cc(-c2cccs2)nc1SCc1cccnc1 returned TLR9-MyD88 inh inactive, MC4R ag barr 12, MC4R antag cAMP inactive, NOD2-RIPK2 inh inactive, TLR4-MyD88 BLA inactive, MC4R barr conf inactive and MOR DOR agonist inactive.
For S=c1[nH]nc(-c2cc(-c3ccccc3)n[nH]2)n1/N=C/c1c(Cl)cccc1Cl the results were TLR9-MyD88 inh inactive, MC4R ag barr inactive, MC4R antag cAMP inactive and NOD2-RIPK2 inh inactive.
Screening COc1ccc(OC)c(Nc2nc(C3CC3)nc3c2nnn3Cc2ccccc2)c1 returned TLR9-MyD88 inh inactive, MC4R ag barr inactive, MC4R antag cAMP inactive, NOD2-RIPK2 inh inactive and TLR4-MyD88 BLA inactive.
Screening CC(C)(C)OC(=O)C[C@H]1C/C=C\C[C@H](CC(=O)NCCO)C(=O)NC[C@@H](c2ccccc2)OC1=O returned TLR9-MyD88 inh inactive, MC4R ag barr inactive, MC4R antag cAMP inactive and NOD2-RIPK2 inh inactive.
`Cc1ccc(S(=O)(=O)N2CCC(C(=O)Nc3nnc(C4CCCC4)s3)CC2)cc1` gave TLR9-MyD88 inh inactive, MC4R ag barr inactive, MC4R antag cAMP inactive, NOD2-RIPK2 inh inactive and TLR4-MyD88 BLA inactive.
Screening CCCNC(=O)C(Cc1ccc(Cl)cc1)NC(=O)c1ccc(-c2ccccc2)cc1 (centres undefined) returned TLR9-MyD88 inh inactive, MC4R ag barr 14.1, MC4R antag cAMP inactive, NOD2-RIPK2 inh inactive, MC4R barr conf inactive and MOR DOR agonist inactive.
`CCC(=O)Nc1sc2c(c1C#N)CCCCC2` gave TLR9-MyD88 inh inactive, MC4R ag barr inactive, MC4R antag cAMP inactive, NOD2-RIPK2 inh inactive and TLR4-MyD88 BLA inactive.
For COc1ccc2cc3cc(C(=O)Nc4ccc5c(c4)OCCO5)oc3nc2c1 the results were TLR9-MyD88 inh inactive, MC4R ag barr 43.2, MC4R antag cAMP inactive, NOD2-RIPK2 inh inactive, TLR4-MyD88 BLA inactive, MC4R barr conf inactive and MOR DOR agonist inactive.
For CC1=CN2C(=N)/C(=C/c3cn(CCCOc4ccccc4C)c4ccccc34)C(=O)N=C2S1 the results were TLR9-MyD88 inh inactive, MC4R ag barr inactive, MC4R antag cAMP inactive, NOD2-RIPK2 inh inactive and TLR4-MyD88 BLA inactive.
For CCn1c(COc2ccc3c(c2)OCO3)nnc1SCC(=O)c1ccc(Cl)cc1 the results were TLR9-MyD88 inh inactive, MC4R ag barr 9.9, MC4R antag cAMP inactive, NOD2-RIPK2 inh inactive, TLR4-MyD88 BLA inactive, MC4R barr conf inactive and MOR DOR agonist inactive.
CCN1CCN(Cc2ccc(NC(=O)c3ccc(C)c(NC(=O)c4c[nH]c5cc(C(F)(F)F)ccc5c4=O)c3)cc2C(F)(F)F)CC1 was read as TLR9-MyD88 inh inactive, MC4R ag barr 12!, MC4R antag cAMP inactive, NOD2-RIPK2 inh inactive, MC4R barr conf inactive and MOR DOR agonist 78.
For O=C(NC1CCCC1)c1cc(=O)[nH]c2ccccc12 the results were TLR9-MyD88 inh inactive, MC4R ag barr inactive, MC4R antag cAMP inactive and NOD2-RIPK2 inh inactive.
For CCOc1cc(/C=N/N=C(N)N)ccc1OCc1ccc(Cl)cc1 the results were TLR9-MyD88 inh inactive, MC4R ag barr 12, MC4R antag cAMP inactive, NOD2-RIPK2 inh inactive, TLR4-MyD88 BLA inactive, MC4R barr conf 11 and MOR DOR agonist inactive.
`O=C(COC(=O)/C=C/c1ccc(Cl)cc1)Nc1ccc2c(c1)OCCO2` gave TLR9-MyD88 inh inactive, MC4R ag barr 24, MC4R antag cAMP inactive, NOD2-RIPK2 inh inactive, TLR4-MyD88 BLA inactive, MC4R barr conf inactive and MOR DOR agonist inactive.

Bioassay records from PubChem BioAssay.
